Reference: ChEMBL document CHEMBL5380838, “Novel Aryl Sulfonamide Derivatives as NLRP3 Inflammasome Inhibitors for the Potential Treatment of Cancer” (J Med Chem, 2023)
Calls of active or inactive are those of the source. The rule behind the calls is not given here.

What was measured:
[1] = molecular target: NACHT, LRR and PYD domains-containing protein 3 (Mus musculus) (UniProt Q8R4B8); experiment: Inhibition of NLRP3 inflammasome activation in LPS-treated mouse BMDM cells assessed as inhibition of Bz-ATP-stimulated IL-1beta release at 1 uM incubated for 30 mins followed by Bz-ATP stimulation for 30 mins by ELISA method relative to control; assay type: cell-based; conditions: time 60.0 min
Outline: (§1)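 Mouse BMDMs, C57BL/6 bone marrow cells differentiated 7 days with M-CSF 10 ng/mL, seeded 5 × 10^5/well. Primed with LPS 1 µg/mL for 2 h, then compound 1 µM in serum-free medium for 30 min, then Bz-ATP 100 µM for 30 min. Supernatant IL-1β by ELISA in pg/mL and as percent inhibition. Mean ± SEM of three independent experiments in triplicate.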

[2] = molecular target: NACHT, LRR and PYD domains-containing protein 3 (Mus musculus) (UniProt Q8R4B8); experiment: Inhibition of NLRP3 inflammasome activation in LPS-treated mouse BMDM cells assessed as Bz-ATP-stimulated IL-1beta level at 1 uM incubated for 30 mins followed by Bz-ATP stimulation for 30 mins by ELISA method; assay type: cell-based; conditions: time 60.0 min; outline: as §1
[3] = molecular target: NACHT, LRR and PYD domains-containing protein 3 (Mus musculus) (UniProt Q8R4B8); experiment: Inhibition of NLRP3 inflammasome activation in LPS-treated mouse BMDM cells assessed as inhibition of Bz-ATP-stimulated IL-1beta release at 1 uM incubated for 30 mins followed by Bz-ATP stimulation for 30 mins by ELISA method; assay type: cell-based; conditions: time 60.0 min; outline: as §1
[4] = Metabolic stability in human liver microsomes assessed as intrinsic clearance measured per mg protein at 1 uM measured upto 60 mins by LC-MS/MS analysis; assay type: ADME, Microsome; conditions: read-out: CLH
Outline: (§2)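 Pooled human or CD-1 male mouse liver microsomes at 0.5 mg/mL with test compound 1 µM in 50 mM phosphate pH 7.4 and 3 mM MgCl2, preincubated 10 min at 37 °C. Percent parent remaining vs 0 min measured by LC-MS/MS. Cli = k/microsomal conc. × 1000; mean ± SD, n = 2.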

[5] = Metabolic stability in mouse liver microsomes assessed as half life measured per mg protein at 1 uM measured upto 60 mins by LC-MS/MS analysis; assay type: ADME, Microsome; outline: as §2
[6] = Metabolic stability in mouse liver microsomes assessed as intrinsic clearance measured per mg protein at 1 uM measured upto 60 mins by LC-MS/MS analysis; assay type: ADME, Microsome; conditions: read-out: CLH; outline: as §2
[7] = Metabolic stability in human liver microsomes assessed as half life measured per mg protein at 1 uM measured upto 60 mins by LC-MS/MS analysis; assay type: ADME, Microsome; outline: as §2

Sequence of NACHT, LRR and PYD domains-containing protein 3 (Mus musculus) (Q8R4B8 whole entry, the tested form may be a part): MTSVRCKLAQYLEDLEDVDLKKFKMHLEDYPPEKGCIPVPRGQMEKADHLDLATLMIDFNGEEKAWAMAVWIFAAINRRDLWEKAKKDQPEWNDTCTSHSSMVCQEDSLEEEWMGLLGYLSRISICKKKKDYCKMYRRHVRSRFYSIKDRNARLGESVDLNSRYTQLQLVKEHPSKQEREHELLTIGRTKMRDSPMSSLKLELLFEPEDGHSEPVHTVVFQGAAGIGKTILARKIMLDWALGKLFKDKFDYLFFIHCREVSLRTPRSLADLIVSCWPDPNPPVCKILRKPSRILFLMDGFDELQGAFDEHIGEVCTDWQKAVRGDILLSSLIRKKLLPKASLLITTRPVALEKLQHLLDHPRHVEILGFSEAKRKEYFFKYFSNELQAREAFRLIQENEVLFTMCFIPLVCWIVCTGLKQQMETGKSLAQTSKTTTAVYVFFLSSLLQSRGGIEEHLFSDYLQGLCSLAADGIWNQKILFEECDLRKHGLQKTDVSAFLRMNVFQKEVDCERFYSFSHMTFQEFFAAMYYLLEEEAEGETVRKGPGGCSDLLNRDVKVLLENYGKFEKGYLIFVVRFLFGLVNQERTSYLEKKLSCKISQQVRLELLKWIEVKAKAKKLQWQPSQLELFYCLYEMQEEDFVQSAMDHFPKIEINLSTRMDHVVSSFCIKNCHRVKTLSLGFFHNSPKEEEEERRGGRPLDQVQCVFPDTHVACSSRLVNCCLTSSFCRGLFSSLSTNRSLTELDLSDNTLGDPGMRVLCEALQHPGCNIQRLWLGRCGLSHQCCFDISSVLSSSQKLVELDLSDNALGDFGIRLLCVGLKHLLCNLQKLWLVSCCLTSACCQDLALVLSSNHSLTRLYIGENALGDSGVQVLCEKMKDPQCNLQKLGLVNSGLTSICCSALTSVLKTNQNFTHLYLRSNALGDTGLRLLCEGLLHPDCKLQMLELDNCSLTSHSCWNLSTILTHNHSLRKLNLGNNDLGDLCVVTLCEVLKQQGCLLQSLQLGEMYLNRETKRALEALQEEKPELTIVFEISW

inhibition [1]	Activity [2]	SMILES	also measured
52.4%	135 pg/mL	O=C(Nc1c2c(cc3c1CCC3)CCC2)[C@@H]1CCCCN1S(=O)(=O)c1ccc([N+](=O)[O-])cc1	
22.3%	220 pg/mL	Nc1ccc(S(=O)(=O)NCCC(=O)Nc2c3c(cc4c2CCC4)CCC3)cc1	
46.4%	152 pg/mL	Nc1ccc(S(=O)(=O)N[C@H](Cc2ccccc2)C(=O)Nc2c3c(cc4c2CCC4)CCC3)cc1	
	348 pg/mL	Nc1ccc(S(=O)(=O)NCC(=O)Nc2c3c(cc4c2CCC4)CCC3)cc1	inhibition [3]: inactive
19.8%	227 pg/mL	O=C(Nc1c2c(cc3c1CCC3)CCC2)[C@H](Cc1ccccc1)NS(=O)(=O)c1ccc([N+](=O)[O-])cc1	
25.4%	211 pg/mL	Nc1ccc(S(=O)(=O)N2CCCC[C@H]2C(=O)Nc2c3c(cc4c2CCC4)CCC3)cc1	
25.7%	210 pg/mL	O=C(Nc1c2c(cc3c1CCC3)CCC2)[C@@H]1CCCN1S(=O)(=O)c1ccc([N+](=O)[O-])cc1	
31.5%	194 pg/mL	CC(C)C[C@H](NS(=O)(=O)c1ccc(N)cc1)C(=O)Nc1c2c(cc3c1CCC3)CCC2	
50.2%		CC(C)[C@H](NS(=O)(=O)c1ccc(N)cc1)C(=O)Nc1c2c(cc3c1CCC3)CCC2	
25.1%		CC(C)[C@@H](NS(=O)(=O)c1ccc(N)cc1)C(=O)Nc1c2c(cc3c1CCC3)CCC2	
28.4%	203 pg/mL	NCCCC[C@H](NS(=O)(=O)c1ccc(N)cc1)C(=O)Nc1c2c(cc3c1CCC3)CCC2	
17.3%		C[C@H](NS(=O)(=O)c1ccc(N)cc1)C(=O)Nc1c2c(cc3c1CCC3)CCC2	
		CCOc1ccc2ccc(=O)oc2c1	microsomal CLint at 1 µM [4]: 168 µL/min/mg; half-life at 1 µM [5]: 3.3 min; microsomal CLint at 1 µM [6]: 422 µL/min/mg; half-life at 1 µM [7]: 8.3 min
36.5%	180 pg/mL	O=C(CCNS(=O)(=O)c1ccc([N+](=O)[O-])cc1)Nc1c2c(cc3c1CCC3)CCC2	
34.7%		O=C(Nc1c2c(cc3c1CCC3)CCC2)[C@H](Cc1ccc(O)cc1)NS(=O)(=O)c1ccc([N+](=O)[O-])cc1	
49.5%	143 pg/mL	O=C(Nc1c2c(cc3c1CCC3)CCC2)[C@@H](Cc1ccccc1)NS(=O)(=O)c1ccc([N+](=O)[O-])cc1	
38%	175 pg/mL	Nc1ccc(S(=O)(=O)N[C@@H](Cc2ccccc2)C(=O)Nc2c3c(cc4c2CCC4)CCC3)cc1	
53.7%	131 pg/mL	O=C(Nc1c2c(cc3c1CCC3)CCC2)[C@@H]1Cc2ccccc2CN1S(=O)(=O)c1ccc([N+](=O)[O-])cc1	
	349 pg/mL	C[C@H](NS(=O)(=O)c1ccc([N+](=O)[O-])cc1)C(=O)Nc1c2c(cc3c1CCC3)CCC2	inhibition [3]: inactive
53.9%	131 pg/mL	CC(C)C[C@H](NS(=O)(=O)c1ccc([N+](=O)[O-])cc1)C(=O)Nc1c2c(cc3c1CCC3)CCC2	
47.5%	149 pg/mL	NCCCC[C@H](NS(=O)(=O)c1ccc([N+](=O)[O-])cc1)C(=O)Nc1c2c(cc3c1CCC3)CCC2	
		CC(C)NCC(O)COc1cccc2ccccc12 (stereo not given) [PROPRANOLOL]	half-life at 1 µM [5]: 7.3 min; half-life at 1 µM [7]: 47 min
41.6%	165 pg/mL	Nc1ccc(S(=O)(=O)N2CCC[C@H]2C(=O)Nc2c3c(cc4c2CCC4)CCC3)cc1	
16.1%	237 pg/mL	Nc1ccc(S(=O)(=O)N[C@H](C(=O)Nc2c3c(cc4c2CCC4)CCC3)c2ccccc2)cc1	
	344 pg/mL	O=C(CNS(=O)(=O)c1ccc([N+](=O)[O-])cc1)Nc1c2c(cc3c1CCC3)CCC2	inhibition [3]: inactive
44.8%	156 pg/mL	O=C(Nc1c2c(cc3c1CCC3)CCC2)[C@H](CNS(=O)(=O)c1ccc([N+](=O)[O-])cc1)c1ccccc1	
